Measurements published in PMC5143172 (Leukemia, 2016).

Tests used:
[1] = test system: Eμ-TCL1 leukemic splenocytes; assay: Eμ-TCL1-C57BL/6 transplant mouse model of CLL; format: in vivo, C57BL/6 mice
Procedure, shortened: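 CD19+CD5+ splenocytes (1×10^7) from an Eμ-TCL1 donor with active leukemia (>10% CD45+CD5+CD19+ in blood) and splenomegaly were injected into C57BL/6 mice by tail vein. At onset (≥10% CD45+CD5+CD19+), mice were randomized to oral gavage with vehicle (0.5% methylcellulose/1% Tween80), test compound 15 mg/kg daily or twice weekly, or ibrutinib 20 mg/kg. Blood flow cytometry was done weekly and spleen volume measured at euthanasia. Kaplan-Meier/log-rank, mixed-effects model, ANOVA (log-transformed, Dunnett).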

[2] = biological target: T1, XPO1 (Saccharomyces cerevisiae, UniProt P30822, DEL377-413/T539C); assay: Pull-down inhibition assay of XPO1 with immobilized NESs; format: biochemical; conditions: 10uM inhibitor
Procedure, shortened: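 Purified recombinant yeast XPO1 (2 μM) was pre-incubated with RanGTP (10 μM) and 10 μM inhibitor for varying times at 4°C. The mixture was rotated with immobilized GST-PKI NES for 1 h. After extensive washing, bound protein was resolved by SDS-PAGE and stained with Coomassie Blue.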

[3] = biological target: T1, XPO1; assay: Reversibility of inhibitor conjugation to XPO1; format: biochemical; conditions: 10uM inhibitor; dialysis or DTT, 24 hours
Procedure, shortened: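 XPO1 was incubated in triplicate with 10 μM inhibitor, then dialysed or treated with DTT. It was then used in a binding assay with RanGTP and immobilized GST-MVM NES, with bound proteins resolved by SDS-PAGE and Coomassie staining. XPO1 band intensities were quantified and expressed as percentage of DMSO-treated controls.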

[4] = biological target: T2, XPO1 (Homo sapiens, UniProt O14980); assay: XPO1 degradation by SINE compound treatment in HT1080 cells; format: cell-based; conditions: 25-1000 nM, 18 hours
[5] = biological target: T2, XPO1; assay: XPO1 total protein in primary CLL cells; format: cell-based; conditions: 0.5 μM
Procedure, shortened: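 Freshly isolated patient CLL cells were treated with DMSO or 0.5 μM compound and harvested at 2, 4, 8 and 18 h (N=3). Cells were lysed in RIPA buffer, resolved by SDS-PAGE and immunoblotted for XPO1. Signal was detected by chemiluminescence and quantified by densitometry.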

[6] = test system: primary CLL cells; assay: Cytotoxicity in primary CLL cells by MTS; format: cell-based, Human; conditions: 48h (24h in Supplementary Figure 6)
[7] = test system: primary CLL cells; assay: Apoptosis of primary CLL cells by annexin-V/PI in FBS or human serum; format: cell-based; conditions: 10% fetal bovine serum or human serum, 24h
[8] = test system: IkB; assay: Nuclear retention of IkB in CLL cells; format: cell-based, Human; conditions: 0.5 μM
Procedure, shortened: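 Treated primary CLL cells were fractionated into nuclear extracts with a commercial kit. Proteins were resolved by SDS-PAGE and probed with anti-IκB antibodies. Bands were detected by chemiluminescence and quantified by densitometry.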

[9] = test system: ABC-DLBCL cell lines; assay: Proliferation of ABC-DLBCL cell lines by MTS; format: cell-based
[10] = test system: GC-DLBCL cell lines; assay: Proliferation of GC-DLBCL cell lines by MTS; format: cell-based
[11] = Brain penetration, mouse; format: in vivo
[12] = Brain penetration, rat; format: in vivo
[13] = Brain penetration, monkey; format: in vivo
[14] = Plasma accumulation after repetitive dosing; format: in vivo; conditions: data not shown
[15] = test system: MV4-11; assay: MV4-11 xenograft mouse model of AML; format: in vivo, NSG mice; conditions: day 21
[16] = test system: primary AML samples; assay: Proliferation assay; format: cell-based; conditions: Homo sapiens
Procedure, shortened: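 Primary AML cells came from blood or frozen bone marrow of three newly diagnosed, untreated patients, collected under informed consent. Viability was measured by WST-1 assay after treatment with the test compound.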

[17] = test system: p53; assay: Confocal microscopy of p53 localization in MV4-11; format: cell-based; conditions: MV4-11, confocal microscopy
Procedure, shortened: (§1)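 About 200,000 cells were cytospun onto slides, then fixed, permeabilized, blocked and immunostained for p53 (MV4-11) or NPM1 (OCI-AML3). DNA was counterstained with DAPI, and subcellular localization was imaged by confocal microscopy using merged channels.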

[18] = test system: NPM1; assay: Confocal microscopy of NPM1 localization in OCI-AML3; format: cell-based
Procedure, shortened: as §1

T2 sequence (O14980 whole entry): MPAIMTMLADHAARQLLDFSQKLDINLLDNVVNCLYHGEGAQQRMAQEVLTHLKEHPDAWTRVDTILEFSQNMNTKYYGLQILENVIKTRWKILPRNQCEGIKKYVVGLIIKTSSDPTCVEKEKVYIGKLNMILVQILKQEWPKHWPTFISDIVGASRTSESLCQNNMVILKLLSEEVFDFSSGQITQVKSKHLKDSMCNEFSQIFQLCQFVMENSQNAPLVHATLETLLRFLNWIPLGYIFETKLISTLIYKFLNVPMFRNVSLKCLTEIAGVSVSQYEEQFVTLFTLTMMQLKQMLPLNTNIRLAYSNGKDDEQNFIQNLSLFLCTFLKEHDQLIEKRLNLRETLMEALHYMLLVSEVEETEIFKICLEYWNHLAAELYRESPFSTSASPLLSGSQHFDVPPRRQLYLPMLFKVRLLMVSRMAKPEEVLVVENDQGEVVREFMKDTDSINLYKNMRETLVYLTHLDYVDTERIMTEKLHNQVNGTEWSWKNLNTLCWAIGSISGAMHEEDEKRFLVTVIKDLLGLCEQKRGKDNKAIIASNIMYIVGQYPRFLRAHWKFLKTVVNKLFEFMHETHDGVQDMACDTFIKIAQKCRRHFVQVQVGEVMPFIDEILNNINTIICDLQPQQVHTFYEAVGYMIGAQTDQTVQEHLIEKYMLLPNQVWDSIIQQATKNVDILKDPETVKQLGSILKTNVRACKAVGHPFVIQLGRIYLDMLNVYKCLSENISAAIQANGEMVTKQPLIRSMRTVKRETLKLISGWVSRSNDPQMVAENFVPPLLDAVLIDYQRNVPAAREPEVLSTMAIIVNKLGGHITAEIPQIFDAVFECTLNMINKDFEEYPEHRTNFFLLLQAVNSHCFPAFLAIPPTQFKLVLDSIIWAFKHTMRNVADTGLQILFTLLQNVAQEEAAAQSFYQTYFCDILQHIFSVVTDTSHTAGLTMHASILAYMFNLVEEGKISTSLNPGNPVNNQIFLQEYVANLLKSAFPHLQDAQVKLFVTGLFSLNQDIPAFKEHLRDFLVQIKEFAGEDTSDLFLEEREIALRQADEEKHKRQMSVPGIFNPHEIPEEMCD

## C=CC(=O)N1CCC[C@@H](n2nc(-c3ccc(Oc4ccccc4)cc3)c3c(N)ncnc32)C1 [ibrutinib, reference compound]
[1]; Fig.4D cohort, ibrutinib 20 mg/kg daily, vehicle 20 days
  Median OS: 26 days

## NC(=O)/C(=C/n1cnc(-c2cc(C(F)(F)F)cc(C(F)(F)F)c2)n1)c1cncnc1 [KPT-8602]
[2]
  Incubation time with XPO1 to completely inhibit XPO1 binding to PKI NES: 60 min
[3]
  Reversibility of conjugation to XPO1: slowly reversible manner
[4]
  XPO1 degradation: induces XPO1 degradation in HT1080 cells in a dose-dependent manner
[5]
  Time post-treatment at which XPO1 total protein was decreased: ≤ 4 h
[6]
  Killing of primary CLL cells vs vehicle: induced dose-dependent killing of primary CLL cells
[7]
  Apoptosis of CLL cells in FBS and HS: effective in inducing apoptosis of CLL cells in both FBS and HS
[8]
  Time of treatment to nuclear retention of IkB: ≤ 8 h
[9]
  Proliferation of ABC-DLBCL cell lines: inhibited proliferation
[10]
  Proliferation of GC-DLBCL cell lines: inhibited proliferation
[11]; Mouse, po 5 mg/kg
  Mean Concentration at 2h post dose Brain: 105 ng·h/g
  Mean Concentration at 2h post dose Plasma: 550 ng·h/mL
[11]; mouse, brain/plasma, po, 5 mg/kg
  Kp at 2 h: 0.19
[12]; Rat, po 5 mg/kg
  Mean Concentration at 2h post dose Brain: 70 ng·h/g
  Mean Concentration at 2h post dose Plasma: 320 ng·h/mL
[12]; rat, brain/plasma, po, 5 mg/kg
  Kp at 2 h: 0.22
[13]; Monkey, po 10 mg/kg
  Mean Concentration at 2h post dose Brain: <32 ng·h/g
  Mean Concentration at 2h post dose Plasma: 1310 ng·h/mL
[13]; monkey, brain/plasma, po, 10 mg/kg
  Kp at 2 h: < 0.02
[14]
  Accumulation in plasma after repetitive dosing: does not accumulate in plasma after repetitive dosing
[1]; Fig.4A cohort, 15 mg/kg daily, oral gavage, vehicle 33 days
  Median OS: 70 days
[1]; Fig.4B, 15 mg/kg daily, three weeks post-treatment, p<0.001
  Percentage of CD5+ B-cells in peripheral blood vs vehicle or KPT-8602 2x/week: significantly lower
[1]; Fig.4C, 15 mg/kg daily, p<0.001
  Spleen size at study removal vs all other groups: significantly smaller
[1]; Fig.4F cohort, KPT-8602 15 mg/kg daily, p<0.001
  Spleen size vs vehicle or ibrutinib alone: significantly smaller
[1]; daily treatment, after 28 days
  Change in body weight: did not cause a significant change in body weight
[15]; 15 mg/kg daily and x2/week
  White blood cell count (WBC) vs vehicle: significantly reduced WBC
[16]
  IC50: 0.3 µM
[17]
  Accumulation of p53 in the nucleus: significant accumulation
[18]
  Accumulation of NPM1 in the nucleus: significant accumulation

## O=C(/C=C\n1cnc(-c2cc(C(F)(F)F)cc(C(F)(F)F)c2)n1)NNc1cnccn1 [KPT-330, selinexor, reference compound]
[2]
  Incubation time with XPO1 to completely inhibit XPO1 binding to PKI NES: 60 min
[5]
  Time post-treatment at which XPO1 total protein was decreased: ≤ 4 h
[8]
  Time of treatment to nuclear retention of IkB: ≤ 8 h
[15]; 20 mg/kg 2x/week
  White blood cell count (WBC) vs vehicle: significantly reduced WBC
[16]
  IC50: 0.1 µM
